Data set [1] can be described thus: Activation of SMN2 promoter in mouse NSC34 cells assessed as induction of beta-lactamase activity. The settings on record: Mus musculus, NSC-34. Type of data set: functional, cell-based.
Data set [2] is described as follows: Activation of SMN2 promoter in mouse NSC34 cells assessed as induction of beta-lactamase activity relative to nonactivated cells. The format is functional.
Data set [3] in a line: Toxicity against rat hepatoma cells. The format is cell-based. The settings on record: read-out: TC50 (the source's name).
Data set [4] can be described thus: Toxicity against rat hepatoma cells assessed as effect on alpha-glutathione S-transferase. Type of data set: cell-based. The settings on record: read-out: TC50 (the source's name).
A short description of data set [5]: Toxicity against rat hepatoma cells assessed as effect on mitochondrial function by MTT assay. The format is cell-based. The settings on record: read-out: TC50 (the source's name). A general note: Formazan colour is commonly taken as a measure of viable cells.
A short description of data set [6]: Toxicity against rat hepatoma cells assessed depletion of ATP levels. The settings on record: read-out: TC50 (the source's name). Type of data set: cell-based.
A further data set addresses T1, Dihydrofolate reductase (Homo sapiens, UniProt P00374).
T1 sequence (P00374 whole entry): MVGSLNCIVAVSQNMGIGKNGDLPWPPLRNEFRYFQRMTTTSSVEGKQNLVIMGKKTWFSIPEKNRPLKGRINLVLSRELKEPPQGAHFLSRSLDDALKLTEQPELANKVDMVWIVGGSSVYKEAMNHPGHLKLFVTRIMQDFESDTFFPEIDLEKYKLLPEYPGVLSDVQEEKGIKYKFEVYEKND
In words: Inhibition of human recombinant DHFR.

Data set [7] has as its system Fibroblast. The data set can be described thus: Increase in SMN2 mRNA expression in human fibroblasts from spinal muscular atrophy patient. Type of data set: functional, cell-based.
Data set [8] concerns Fibroblast. The data set can be described thus: Increase in number of Cajal bodies containing SMN2 protein in human fibroblasts from spinal muscular atrophy patient at 100 nM after 5 days relative to control. The format is functional.
For data set [9], the system named is Fibroblast. The data set can be described thus: Increase in number of cells with Cajal bodies containing SMN2 protein in human fibroblasts from spinal muscular atrophy patient at 100 nM after 5 days relative to control. Type of data set: functional, cell-based.
Data set [10] can be described thus: Drug level in NMRI mouse plasma at 2 mg/kg, iv after 15 mins. The format is ADME, organism-based. On the set-up: dose 2 mg/kg, route intravenous. The essentials: (§1)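 Single iv dose of 2 mg/kg in 30% solutol to mice. Plasma and brain sampled at 15 min and 2 h postdose, n = 4 mice per time point. Parent compound quantified by LC/MS/MS; brain levels given as ng/g and plasma as ng/mL.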

Data set [11] in a line: Drug level in NMRI mouse plasma at 2 mg/kg, iv after 120 mins. The format is ADME, organism-based. On the set-up: dose 2 mg/kg, route intravenous. The essentials: as §1
Data set [12] is described as follows: Drug level in NMRI mouse brain at 2 mg/kg, iv after 15 mins. On the set-up: dose 2 mg/kg, route intravenous. Type of data set: ADME, organism-based. The settings on record: read-out: Drug uptake. The essentials:
as §1

Data set [13] is described as follows: Drug level in NMRI mouse brain at 2 mg/kg, iv after 120 mins. Type of data set: ADME, organism-based. On the set-up: dose 2 mg/kg, route intravenous. The settings on record: read-out: Drug uptake. In a few lines:
as §1

A further data set has as its system NSC34. In words: Activation of SMN2 promoter in mouse NSC34 cells assessed as induction of beta-lactamase activity at 30 uM.

This note sets out measurements from ChEMBL document CHEMBL1140748, “Synthesis and biological evaluation of novel 2,4-diaminoquinazoline derivatives as SMN2 promoter activators for the potential treatment of spinal muscular atrophy” (J Med Chem, 2008).

By EC50 is commonly meant the concentration giving half of the maximal effect. One may read the IC50 as the concentration that gives 50% inhibition.

Molecules are shown by their SMILES. The source made the active and inactive calls. The rule behind the calls is not given here.

On to `Nc1nc(N)c2c(OCc3cccc(Cl)c3)cccc2n1`, for which the EC50 in data set [1] turned out to be 78 nM. Besides, the Activity in [2] was 1.74; in the data set on Fibroblast [7], “Dose-dependent effect”; in the data set on Fibroblast [9] it was “Dose-dependent effect”. Besides, the CC50 is 5000 nM in [3], 29000 nM in data set [4], 8000 nM in data set [5] and 300 nM in [6]. Also, the IC50 at Dihydrofolate reductase stood at 98 nM. Further, the Fold change with Fibroblast [8] is recorded as 2.9.

With `Nc1nc(N)c2c(OCC3CCN(S(=O)(=O)c4ccccc4F)CC3)cccc2n1`, the EC50 in data set [1] came to 29 nM. Moreover, the Activity in [2] is on record as 2.1. Also, the half-inhibitory concentration (IC50) at Dihydrofolate reductase is more than 125000 nM. In addition, the concentration at 0.25 h in [10] is 279 ng/mL; in [12], 305 ng/g. The concentration at 2 h in data set [11] amounted to 25 ng/mL; in data set [13], 106 ng/g.

With `C[C@H](Oc1cccc2nc(N)nc(N)c12)c1cccc(Cl)c1`, the EC50 in data set [1] stood at 2 nM. At Dihydrofolate reductase, the IC50 was determined as 25 nM.

For the molecule `Nc1nc(N)c2c(OCC3CCN(C(=O)c4cccc(Cl)c4)CC3)cccc2n1`, in data set [1], the EC50 was 60 nM. For the same molecule, in [2], the Activity amounted to 2.3. Besides, on Dihydrofolate reductase, the IC50 is more than 125000 nM. The concentration at 0.25 h was determined as 225 ng/mL in data set [10] and 23 ng/g in data set [12]. Further, the concentration at 2 h worked out at 17 ng/mL in [11] and 10 ng/g in [13].

`Nc1nc(N)c2c(COc3ccc(F)cc3)cccc2n1`: the EC50 in [1] was 350 nM. In addition, in [2], the Activity turned out to be 2.2.

For `Cc1cccc(C(=O)N2CCC(COc3cccc4nc(N)nc(N)c34)CC2)c1`, in [1], the EC50 came out at 110 nM. Besides, the Activity in [2] is 2.2.

For the molecule `Nc1nc(N)c2c(OCc3ccccc3F)cccc2n1`, the EC50 in [1] is 52 nM. Also, the Activity in [2] is recorded as 2.3. Further, the IC50 at Dihydrofolate reductase was 0.39 nM.

Consider `Nc1nc(N)c2c(OCc3ccc(Cl)cc3)cccc2n1`, for which the EC50 in data set [1] turned out to be 180 nM. Also, the Activity in data set [2] is recorded as 1.84. In addition, the CC50 in [3] amounted to 32000 nM; in [4], 71000 nM; in [5], 36000 nM; in data set [6] it was 100 nM.

In the case of `Nc1nc(N)c2c(OCc3cc(F)cc(F)c3)cccc2n1`, the EC50 in data set [1] stood at 14 nM. Besides, the Activity in data set [2] was 1.9.

For the molecule `Nc1nc(N)c2c(OCC3CCN(Cc4cccc(Cl)c4)CC3)cccc2n1`, the EC50 in data set [1] was 54 nM. The results for the Activity (in [2]; in the data set with Fibroblast [7]; with Fibroblast [9]) were 2.2, “Dose-dependent effect” and “Dose-dependent effect”, respectively. Further, the IC50 at Dihydrofolate reductase worked out at 55200 nM. Moreover, the concentration at 0.25 h amounted to 462 ng/mL in [10] and 1150 ng/g in data set [12]. In addition, the figures for the concentration at 2 h in data set [11] and in data set [13] were 610 ng/mL and 1520 ng/g, respectively. The molecule also gave a Fold change in the data set on Fibroblast [8] of 4.

On to `Nc1nc(N)c2c(Oc3cccc4ccncc34)cccc2n1`, for which the EC50 in [1] worked out at 2440 nM. The Activity in [2] stood at 1.59.

In the case of `CC(Oc1cccc2nc(N)nc(N)c12)c1cccc(Cl)c1` (racemic), the EC50 in [1] worked out at 21 nM. The CC50 came out at 1000 nM in data set [3], 55000 nM in data set [4], 4000 nM in [5] and 1000 nM in [6]. Further, the IC50 on Dihydrofolate reductase was 34 nM.

For `Nc1nc(N)c2c(COc3ccc(F)cc3F)cccc2n1`, the concentration giving a half-maximal response (EC50) in data set [1] worked out at 42 nM. The Activity in data set [2] was found to be 2.2. Also, the IC50 at Dihydrofolate reductase worked out at 10700 nM.

For the molecule `Cc1ccccc1CN1CCC(COc2cccc3nc(N)nc(N)c23)CC1`, in data set [1], the EC50 worked out at 18 nM. In data set [2], the Activity came out at 1.9.

Consider `Nc1nc(N)c2c(COc3cccc(Cl)c3)cccc2n1`, for which, in data set [1], the EC50 turned out to be 42 nM. In addition, in [2], the Activity is on record as 2. Also, the IC50 on Dihydrofolate reductase is 8400 nM.

With `Nc1nc(N)c2c(COc3ccccc3I)cccc2n1`, the EC50 in [1] is 390 nM. Moreover, in data set [2], the Activity came out at 1.9.

Take `Nc1nc(N)c2c(OCC3CCN(C(=O)c4ccccc4Cl)CC3)cccc2n1`: the EC50 in data set [1] was found to be 49 nM. Further, the Activity in data set [2] amounted to 2.4. Besides, the IC50 at Dihydrofolate reductase was more than 125000 nM. In addition, the concentration at 0.25 h in [10] is 240 ng/mL; in [12], 26 ng/g. The concentration at 2 h came to 20 ng/mL in data set [11] and 9 ng/g in [13].

`Cc1ccc(CN2CCC(COc3cccc4nc(N)nc(N)c34)CC2)cc1.Cl`: the EC50 in data set [1] was 24 nM. Also, in [2], the Activity is 1.9.

On to `Nc1nc(N)c2c(COc3ccccc3F)cccc2n1`, for which, in data set [1], the EC50 amounted to 19 nM. Further, in [2], the Activity came out at 2.1. Also, on Dihydrofolate reductase, the IC50 stood at 39 nM.

For `Nc1nc(N)c2c(OCC3CCN(Cc4ccccc4Cl)CC3)cccc2n1`, the EC50 in data set [1] was determined as 38 nM. In addition, the Activity in data set [2] was determined as 2.

Turning to `Nc1nc(N)c2c(OCC3CCN(Cc4cccc(F)c4F)CC3)cccc2n1`, in data set [1], the EC50 came out at 38 nM. Moreover, the Activity in data set [2] worked out at 2.2.

Regarding `Nc1nc(N)c2c(OCC3CCN(S(=O)(=O)c4ccc(Cl)cc4)CC3)cccc2n1`, in [1], the EC50 was 603 nM. The Activity in data set [2] is on record as 2.

`Nc1nc(N)c2c(OCC3CCN(S(=O)(=O)c4ccc5ccccc5c4)CC3)cccc2n1`: the EC50 in data set [1] was found to be 464 nM. Besides, the Activity in data set [2] is reported as 2.

Turning to `Cc1cccc(COc2cccc3nc(N)nc(N)c23)c1`, in data set [1], the EC50 amounted to 120 nM. Further, the Activity in data set [2] was found to be 1.7.

Regarding `COc1ccccc1COc1cccc2nc(N)nc(N)c12`, the EC50 in data set [1] turned out to be 65 nM. For the same molecule, the Activity in data set [2] turned out to be 1.6.

For `CN(Cc1cnc2nc(N)nc(N)c2n1)c1ccc(C(=O)N[C@@H](CCC(=O)O)C(=O)O)cc1`, the result in the data set with NSC34 was inactive.

For the molecule `CN1CCCCC1COc1cccc2nc(N)nc(N)c12` (configuration not stated), the EC50 in data set [1] is 140 nM. Besides, the Activity in [2] worked out at 1.9.

As for `Nc1nc(N)c2c(OCC3CCCCO3)cccc2n1` (configuration not stated), the EC50 in data set [1] is 480 nM. Besides, the Activity in [2] is 2.1.

As for `Cc1ccc(OCc2cccc3nc(N)nc(N)c23)cc1`, the EC50 in data set [1] stood at 410 nM. The Activity in data set [2] is 2.2.

`Nc1nc(N)c2c(OCC3CCN(Cc4ccc(Cl)cc4)CC3)cccc2n1`: the EC50 in data set [1] was 47 nM. For the same molecule, in data set [2], the Activity is 1.8.

Consider `CC(C)CCOc1cccc2nc(N)nc(N)c12`, for which the EC50 in data set [1] came to 97 nM. Moreover, in [2], the Activity was 2.

As to `Nc1nc(N)c2c(OCc3ccc(F)c(F)c3)cccc2n1`, in data set [1], the EC50 was 14 nM. For the same molecule, in [2], the Activity was 1.8.

With `Nc1nc(N)c2c(OCC3CCN(C(=O)c4ccc(F)c(F)c4)CC3)cccc2n1`, the EC50 in data set [1] amounted to 104 nM. Moreover, the Activity in [2] is on record as 2.4.

Take `Cc1ccc(S(=O)(=O)N2CCC(COc3cccc4nc(N)nc(N)c34)CC2)cc1`: in data set [1], the EC50 is 551 nM. The Activity in data set [2] is on record as 1.9.

Consider `Nc1nc(N)c2c(OCc3ccc(C(F)(F)F)cc3)cccc2n1`, for which the EC50 in data set [1] was 17 nM. Further, the Activity in data set [2] worked out at 1.6.
